Laboratory results: ChEMBL document CHEMBL1156358, “Inhibition of leukocyte functions by the alkaloid isaindigotone from Isatis indigotica and some new synthetic derivatives” (J Nat Prod, 2001)
pIC50: −log10 of the molar value. Activity calls are given as the source filed them. The calls are words filed in the database; no cut-off is given here.

Assays:
RAW264.7 [1] = test: Antiinflammatory activity against LPS-stimulated mouse RAW264.7 cells assessed as nitrite accumulation at 10 uM after 20 hrs by fluorimetry relative to control; format: functional
Summary of the method: (§1)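 Mouse RAW 264.7 cells (2×10^6/mL) in DMEM plus 10% FBS were stimulated for 20 h with E. coli LPS (1 µg/mL), with compound or 1% v/v methanol vehicle. Nitrite in 10 µL supernatant was read fluorometrically after 10 min in the dark with 2,3-diaminonaphthalene (0.05 mg/mL in 0.62 M HCl). Single-point tests used 10 µM, given as mean ± SEM (n = 9-12). IC50s carry 95% confidence limits.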

RAW264.7 [2] = test: Antiinflammatory activity against LPS-stimulated mouse RAW264.7 cells assessed as PGE2 accumulation after 20 hrs by RIA; format: functional, cell-based; conditions: RAW264.7, 20 h
Summary of the method: (§2)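 RAW 264.7 mouse macrophages (2×10^6/mL) in DMEM with 10% foetal bovine serum were stimulated with E. coli LPS (1 µg/mL) for 20 h alongside compound or vehicle (methanol, 1% v/v). Supernatant PGE2 was measured by radioimmunoassay. Single-point tests used 10 µM, reported as mean ± SEM (n = 9-12) against vehicle-treated stimulated cells. IC50 values carry 95% confidence limits.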

RAW264.7 [3] = test: Antiinflammatory activity against LPS-stimulated mouse RAW264.7 cells assessed as nitrite accumulation after 20 hrs by fluorimetry; format: functional, cell-based; conditions: RAW264.7, 20 h; summary of the method: as §1
[4] = Antioxidant activity in cytochalasin B and fMLP-stimulated human neutrophils assessed as inhibition of p-nitrophenol-induced elastase activity at 10 uM
[5] = Antioxidant activity against 12-O-tetradecanoylphorbol-13-acetate-stimulated superoxide radical generation in human neutrophils assessed as chemiluminescence unit per 10^6 cells at 10 uM; format: functional, Neutrophil; set-up: unit not given here
Summary of the method: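 Human neutrophils (2.5×10^6 cells/mL) were loaded with luminol (40 µM) and stimulated with TPA (1 µM) for 7 min. Chemiluminescence was recorded, with compounds at 10 µM. Controls were stimulated cells given vehicle. Data are mean ± SEM.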

RAW264.7 [6] = test: Antiinflammatory activity against LPS-stimulated mouse RAW264.7 cells assessed as PGE2 accumulation at 10 uM after 20 hrs by RIA relative to control; format: functional; summary of the method: as §2
[7] = target: T1, Polyunsaturated fatty acid 5-lipoxygenase (Homo sapiens) (UniProt P09917); test: Inhibition of 5LO-mediated LTB4 production in calcium ionophore A23187-stimulated human neutrophils at 10 uM by RIA
T1 sequence (whole entry): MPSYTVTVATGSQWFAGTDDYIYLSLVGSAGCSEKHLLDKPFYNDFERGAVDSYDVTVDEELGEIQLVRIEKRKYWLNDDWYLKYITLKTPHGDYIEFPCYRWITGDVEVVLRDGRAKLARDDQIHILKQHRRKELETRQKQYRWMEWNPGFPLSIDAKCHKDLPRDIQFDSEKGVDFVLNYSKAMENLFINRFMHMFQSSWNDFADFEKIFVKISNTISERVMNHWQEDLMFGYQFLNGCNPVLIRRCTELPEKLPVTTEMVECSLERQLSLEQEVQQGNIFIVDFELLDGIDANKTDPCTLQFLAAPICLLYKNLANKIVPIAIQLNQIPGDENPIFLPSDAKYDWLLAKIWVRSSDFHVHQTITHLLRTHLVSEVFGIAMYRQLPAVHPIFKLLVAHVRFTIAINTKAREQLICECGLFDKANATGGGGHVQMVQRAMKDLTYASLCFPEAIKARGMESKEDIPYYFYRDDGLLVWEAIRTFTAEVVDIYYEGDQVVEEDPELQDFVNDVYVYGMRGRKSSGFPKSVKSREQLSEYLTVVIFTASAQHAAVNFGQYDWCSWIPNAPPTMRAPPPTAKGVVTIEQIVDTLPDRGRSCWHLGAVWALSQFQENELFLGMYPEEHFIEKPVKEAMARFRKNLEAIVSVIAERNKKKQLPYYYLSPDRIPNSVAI

Neutrophil [8] = test: (§3) Antioxidant activity against hypoxanthine / xanthine oxidase system-stimulated superoxide radical generation in human neutrophils; format: functional, cell-based
[9] = Cytotoxicity against human neutrophils at 10 uM by MTT assay; format: cell-based; conditions: neutrophil
[10] = (§4) Antioxidant activity against 12-O-tetradecanoylphorbol-13-acetate-stimulated superoxide radical generation in human neutrophils; format: functional, cell-based; conditions: Neutrophil
Neutrophil [11] = test: as §4; format: functional, cell-based
[12] = target: T2, Polyunsaturated fatty acid 5-lipoxygenase (Homo sapiens, UniProt P09917); test: (§5) Inhibition of 5LO-mediated LTB4 production in human neutrophils by RIA
T2 sequence (P09917 whole entry): T1 sequence (whole entry)

[13] = target: T1, Polyunsaturated fatty acid 5-lipoxygenase (Homo sapiens); test: as §5
[14] = as §3; format: functional, cell-based; conditions: Neutrophil

| Compound | Activity (RAW264.7 [1]) | pIC50 (RAW264.7 [2]) | pIC50 (RAW264.7 [3]) | Activity [4] | Activity [5] | Activity (RAW264.7 [6]) | Activity [7] | Activity (Neutrophil [8]) | Activity [9] | pIC50 [10] | Activity (Neutrophil [11]) | pIC50 [12] | Activity [13] | pIC50 [14] |
| --- | --- | --- | --- | --- | --- | --- | --- | --- | --- | --- | --- | --- | --- | --- |
| O=c1c2ccccc2nc2n1CC/C2=C\c1ccc(F)cc1 | 438 ng/mL | 7.10 | < 5.00 | 19.7 nmol/mL | 3221.7 | 5.7 ng/mL | 58.9 ng/mL | inactive | Non-toxic | – | – | – | – | – |
| CS(=O)(=O)Nc1ccc([N+](=O)[O-])cc1OC1CCCCC1 [NS-398] | – | 8.68 | < 5.00 | – | – | 3.7 ng/mL | – | – | – | – | – | – | – | – |
| CC(=N)NCc1cccc(CN)c1 [1400W] | 11.6 ng/mL | < 5.00 | 6.52 | – | – | – | – | – | – | – | – | – | – | – |
| O=c1c2ccccc2nc2n1CC/C2=C\c1ccc(O)cc1 | 429.8 ng/mL | < 5.00 | < 5.00 | 16.9 nmol/mL | 3269.2 | 15.4 ng/mL | 55.9 ng/mL | inactive | Non-toxic | – | – | – | – | – |
| O=c1c2ccccc2nc2n1CC/C2=C\c1ccc(C(F)(F)F)cc1 | 448 ng/mL | < 5.00 | < 5.00 | 19.3 nmol/mL | 4101.1 | 15.6 ng/mL | 57.9 ng/mL | inactive | Non-toxic | – | – | – | – | – |
| COc1cc(/C=C2\CCn3c2nc2ccccc2c3=O)cc(OC)c1 | 437.2 ng/mL | < 5.00 | < 5.00 | 16.8 nmol/mL | 4150.7 | 14.8 ng/mL | 58.4 ng/mL | inactive | Non-toxic | – | – | – | – | – |
| CCn1c(=O)ccc2cc(COc3cc(F)cc(C4(OC)CCOCC4)c3)ccc21 | – | – | – | – | – | – | 4.5 ng/mL | – | – | – | – | – | – | – |
| CC(=O)Oc1ccc(/C=C2\CCn3c2nc2ccccc2c3=O)cc1 | 151.2 ng/mL | – | 5.74 | 19.2 nmol/mL | 2636.4 | 9.9 ng/mL | 59.8 ng/mL | inactive | Non-toxic | – | – | – | – | – |
| O=c1c2ccccc2nc2n1CC/C2=C\c1ccccc1 | 337.1 ng/mL | – | < 5.00 | 19.1 nmol/mL | 2960.4 | 4.8 ng/mL | 61.6 ng/mL | inactive | Non-toxic | – | – | – | – | – |
| COc1cc(/C=C2\CCn3c2nc2ccccc2c3=O)cc(OC)c1O [ISAINDIGOTONE] | 459.3 ng/mL | < 5.00 | < 5.00 | 19.3 nmol/mL | 570.6 | 20.3 ng/mL | 4.2 ng/mL | – | Non-toxic | 7.38 | Dose-dependent effect | 7.40 | Dose-dependent effect | 7.37 |
| COc1cc(/C=C2\CCn3c2nc2ccccc2c3=O)cc(OC)c1OC(C)=O | 143.4 ng/mL | 6.70 | 5.38 | 18.6 nmol/mL | 2486.9 | 6.7 ng/mL | 13.5 ng/mL | inactive | Non-toxic | – | – | 6.22 | Dose-dependent effect | – |
